Assay results of several laboratories.
Lines come from different studies, so protocols differ.
Action: inhibitor
rep main protease: Replicase polyprotein 1ab, main protease (rep, Severe acute respiratory syndrome coronavirus 2, UniProt P0DTD1)
rep methyltransferase: Replicase polyprotein 1ab, methyltransferase (rep, Severe acute respiratory syndrome coronavirus 2, UniProt P0DTD1)
rep papain-like protease: Replicase polyprotein 1ab, papain-like protease (rep, Severe acute respiratory syndrome coronavirus 2, UniProt P0DTD1)

[2H]C([2H])([2H])n1ncc2cc(/N=c3\[nH]c(=O)n(Cc4ncn(C)n4)c(=O)n3Cc3cc(F)c(F)cc3F)c(Cl)cc21 gave an IC50 of 3.53 µM (rep main protease; enzyme activity; FRET).
Cc1c[nH]c2ncc(C(=O)N[C@H]3[C@H](CNc4cc(=O)n5ccccc5n4)CCC34CCC4)cc12 gave an IC50 of 32.7 µM (rep main protease; enzyme activity).
For O=C1c2ccccc2NC(c2cc([N+](=O)[O-])ccc2O)N1N=Cc1cc([N+](=O)[O-])ccc1O (stereo not drawn), the IC50 was > 40 µM (rep main protease; enzyme activity in cells).
The IC50 of CN(C(=O)[C@H](Cc1ccccc1)NC(=O)OCc1ccccc1)N(C#N)CCC(N)=O is reported as 2.33 µM (rep main protease; enzyme activity).
For O=C1c2ccccc2NC(c2cc(Br)ccc2O)N1N=Cc1cc(Br)ccc1O (stereo not drawn), the IC50 was > 40 µM (rep main protease; enzyme activity in cells).
CC(C)c1nc(CN(C)C(=O)N[C@@H](CCN2CCOCC2)C(=O)N[C@H](CC[C@H](Cc2ccccc2)NC(=O)OCc2cncs2)Cc2ccccc2)cs1 gave an IC50 of > 240 µM (rep main protease; enzyme activity; luciferase).
With CCc1ccc(/C=C/C(=O)Nc2ccc(C(C)=O)cc2)o1 the IC50 was 5 µM (rep main protease; enzyme activity).
For COc1ccc(O)c(C=NN2C(=O)c3ccccc3NC2c2cc(OC)ccc2O)c1 (stereo not drawn), the IC50 was 6.5 µM (rep main protease; enzyme activity in cells).
CC(C)C[C@H](NC(=O)OCc1ccccc1)C(=O)N(C)N(C#N)CCC(N)=O gave an IC50 of 1.45 µM (rep main protease; enzyme activity).
For Oc1ccc(O)cc1, the IC50 was 12.2 µM (rep methyltransferase; enzyme activity).
The IC50 of Cc1coc2c1C(=O)C(=O)c1c-2ccc2c1CCCC2(C)C is reported as 15.3 µM (rep papain-like protease; enzyme activity; FRET; pH 7.5).
CC1(C)CC(=O)c2c(oc3c(Cl)cc(NS(=O)(=O)c4ccc5ccccc5c4)cc23)C1 gave an IC50 of 87 µM (rep methyltransferase; enzyme activity).
The IC50 of NC(Cc1cc(O)c(O)cc1O)C(=O)O (racemic) is reported as > 20 µM (rep main protease; enzyme activity).
For Cc1cccc2c3c(ccc12)C1=C(C(=O)C3=O)[C@@H](C)CO1, the IC50 was 33 µM (rep papain-like protease; enzyme activity; FRET; pH 7.5).
Cc1cccc(C)c1OCC(=O)N[C@@H](Cc1ccccc1)[C@@H](O)C[C@H](Cc1ccccc1)NC(=O)[C@H](C(C)C)N1CCCNC1=O gave an IC50 of > 240 µM (rep main protease; enzyme activity; luciferase).
CCCCCCCCOc1ccccc1C(=O)Nc1ccc(C(=O)OCC[N+](C)(CC)CC)cc1 has an IC50 of 39.3 µM (rep methyltransferase; enzyme activity).
For Nc1ccc(C(=O)N2CC3(CCC3)C[C@H]2CNC(=O)c2cncc3ccccc23)cc1O, the IC50 was 29.6 µM (rep main protease; enzyme activity).
Cc1ccc(-c2nc(N3CCOCC3)s[n+]2-c2ccccc2)cc1 gave an IC50 of 0.353 µM (rep main protease; enzyme activity).
Cc1c(O)cccc1C(=O)N[C@@H](CSc1ccccc1)[C@H](O)CN1C[C@H]2CCCC[C@H]2C[C@H]1C(=O)NC(C)(C)C gave an IC50 of > 10 µM (rep main protease; enzyme activity in cells).
With COc1cc(C[C@@H](C)[C@@H](C)Cc2cc(O)c(OC)c(OC)c2)cc(O)c1OC the IC50 was 3.07 µM (rep main protease; enzyme activity; FRET).
For CC[N+](C)(CC)CCC[n+]1c(-c2ccccc2)c2cc(N)ccc2c2ccc(N)cc21, the IC50 was > 20 µM (rep main protease; enzyme activity).
O=c1oc2c(cc1O)oc(=O)c1cc(O)c(O)c(O)c12 has an IC50 of 24.1 µM (rep methyltransferase; enzyme activity).
For CN(C(=O)[C@H](Cc1ccccc1)NC(=O)[C@@H](NC(=O)OCc1ccccc1)C(C)(C)C)N(C#N)CCC(N)=O, the IC50 was 0.236 µM (rep main protease; enzyme activity).
O=C(NCCCNc1nc(Nc2cccc(NC(=O)N3CCCC3)c2)ncc1I)c1cccs1 has an IC50 of 8.7 µM (rep main protease; enzyme activity).
For O=C(Cn1nnc2ccccc21)Nc1ccccc1N1CCc2sccc2C1, the IC50 was > 100 µM (rep main protease; enzyme activity; FRET).
For O=c1c2ccccc2[se]n1-c1cccc2cccnc12, the IC50 was 2.6 µM (rep main protease; enzyme activity; FRET).
O=c1oc2c(O)c(O)cc3c(=O)oc4c(O)c(O)cc1c4c23 has an IC50 of 22.9 µM (rep methyltransferase; enzyme activity).
For CC(=O)N[C@@H](CS)C(=O)O, the IC50 was > 450 µM (rep main protease; enzyme activity).
With CC(C)c1cccc(NC(=O)C2CC(=O)Nc3ccccc32)c1 (stereo not drawn) the IC50 was 3.72 µM (rep main protease; enzyme activity).
CCOc1nc2cccc(C(=O)O)c2n1Cc1ccc(-c2ccccc2-c2nnn[nH]2)cc1 gave an IC50 of > 240 µM (rep main protease; enzyme activity).
For CCCCCC/C=C\CCCCCCCCCc1cc(O)cc(O)c1, the IC50 was > 100 µM (rep main protease; enzyme activity; with preincubation).
With C=C(c1ccc(C(=O)O)cc1)c1cc2c(cc1C)C(C)(C)CCC2(C)C the IC50 was 20 µM (rep main protease; enzyme activity in cells).
CC(=O)O/N=C1/C(=O)N(Cc2cc(Cl)ccc2Cl)c2ccc(Cl)cc21 gave an IC50 of 17.9 µM (rep main protease; enzyme activity).
The IC50 of Nc1nc2nc[nH]c2c(=S)[nH]1 is reported as > 60 µM (rep papain-like protease; enzyme activity; FRET; pH 7.5).
The IC50 of Oc1ccc2ccccc2c1SSc1c(O)ccc2ccccc12 is reported as 0.5 µM (rep main protease; enzyme activity).
N#CC(C(N)=O)=C1Oc2c(cc(O)cc2-c2ccc(Cl)c(Cl)c2)S1 has an IC50 of 45 µM (rep methyltransferase; enzyme activity).
With Cc1cccc(C)c1OCC(=O)N[C@@H](Cc1ccccc1)[C@@H](O)C[C@H](Cc1ccccc1)NC(=O)[C@H](C(C)C)N1CCCNC1=O the IC50 was 206 µM (rep main protease; enzyme activity).
For COc1cc(C[C@@H](C)[C@@H](C)Cc2ccc(O)c(OC)c2)ccc1O, the IC50 was 4.24 µM (rep papain-like protease; enzyme activity; FRET).
CCOc1cc(C(Nc2cc(C)ccn2)c2ccc3cccnc3c2O)ccc1OC (stereo not drawn) has an IC50 of 0.27 µM (rep main protease; enzyme activity).
The IC50 of CN(C)[C@@H]1C(O)=C(C(N)=O)C(=O)[C@@]2(O)C(O)=C3C(=O)c4c(O)cccc4[C@@](C)(O)[C@H]3[C@H](O)[C@@H]12 is reported as > 240 µM (rep main protease; enzyme activity; luciferase).
COc1ccc2nc(NC(=O)CSc3nc4ccccc4c4nnnn34)sc2c1 gave an IC50 of 44.8 µM (rep methyltransferase; enzyme activity).
COC(=O)C1=C(C)NC(C)=C(C(=O)OCCN2CCN(C(c3ccccc3)c3ccccc3)CC2)C1c1cccc([N+](=O)[O-])c1 (stereo not drawn) has an IC50 of > 240 µM (rep main protease; enzyme activity; luciferase).
CN1CCN(C(=O)c2ccc(-c3ccc4c(C=O)c(O)ccc4c3)s2)CC1 has an IC50 of 1.3 µM (rep main protease; enzyme activity).
The IC50 of CC(C)=CCOc1ccc(/C=C/C(=O)c2ccc(OCC=C(C)C)cc2OCC(=O)O)cc1 is reported as 37.6 µM (rep methyltransferase; enzyme activity).
The IC50 of COC(=O)N[C@H](C(=O)N[C@@H](Cc1ccccc1)[C@@H](O)CN(Cc1ccc(-c2ccccn2)cc1)NC(=O)[C@@H](NC(=O)OC)C(C)(C)C)C(C)(C)C is reported as > 240 µM (rep main protease; enzyme activity; luciferase).
